ChEMBL document CHEMBL1156267, “Studies of the synthesis of all stereoisomers of MG-132 proteasome inhibitors in the tumor targeting approach” (J Med Chem, 2010)
Calls of active or inactive are those of the source. No cut-off for these calls is given here. Square brackets hold non-standard residues; d marks the D form. Peptide text beside a SMILES is read from it. * marks the point of attachment. 1Nal = N[C@@H](Cc1cccc2ccccc12)C(=O)O; 2Nal = N[C@@H](Cc1ccc2ccccc2c1)C(=O)O; Cbz = O=C(OCc1ccccc1)*

Tests used:
[1] = Inhibition of chymotrypsin-like activity of 20S proteasome from human erythrocyte
Outline: (§1)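 Substrates were Suc-Leu-Leu-Val-Tyr-AMC (chymotrypsin-like), Ac-Arg-Leu-Arg-AMC (trypsin-like) and Z-Leu-Leu-Glu-βNA (PGPH). Hydrolysis was read by fluorescence at ex 355 / em 460 nm against DMSO solvent controls.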

[2] = Inhibition of trypsin-like activity of 20S proteasome from human erythrocyte; outline: as §1
[3] = Inhibition of peptidylglutamyl peptide hydrolyzing-like activity of 20S proteasome from human erythrocyte; outline: as §1
J558L [4] = experiment: Cytotoxicity against mouse J558L cells after 24 hrs by MTT assay; assay type: functional, cell-based
Outline: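 Murine J558L myeloma cells grown in RPMI-1640 with 10% heat-inactivated FCS, antibiotics, 2-mercaptoethanol and 2 mM L-glutamine. Cells were seeded at 3 × 10³ per well and compounds were added the next day. MTT at 1 mg/mL was present for the last 4 h. Cells were lysed in SDS/DMF buffer at pH 4.7 overnight and read at 570 nm. Viability is (A_e − A_b)×100/(A_c − A_b), relative to medium-only cultures.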

EMT6 [5] = experiment: Cytotoxicity against mouse EMT6 cells after 24 hrs by crystal violet staining
EMT6 [6] = experiment: Inhibition of proteasome in mouse EMT6 cell lysate assessed as cleavage of Suc-leu-leu-val-Tyr-AMC at 100 nM after 15 mins; design: scale not given: the % may be the effect or the level left
EMT6 [7] = experiment: Inhibition of proteasome in mouse EMT6 cell lysate assessed as cleavage of Suc-leu-leu-val-Tyr-AMC at 100 nM after 30 mins; design: scale not given: the % may be the effect or the level left
EMT6 [8] = experiment: Inhibition of proteasome in mouse EMT6 cell lysate assessed as cleavage of Suc-leu-leu-val-Tyr-AMC at 100 nM after 60 mins; design: scale not given: the % may be the effect or the level left
J558L [9] = experiment: Inhibition of proteasome in mouse J558L cell lysate assessed as cleavage of Suc-leu-leu-val-Tyr-AMC at 100 nM after 30 mins; design: scale not given: the % may be the effect or the level left
J558L [10] = experiment: Inhibition of proteasome in mouse J558L cell lysate assessed as cleavage of Suc-leu-leu-val-Tyr-AMC at 100 nM after 60 mins; design: scale not given: the % may be the effect or the level left
J558L [11] = experiment: Inhibition of proteasome in mouse J558L cell lysate assessed as cleavage of Suc-leu-leu-val-Tyr-AMC at 100 nM after 15 mins; design: scale not given: the % may be the effect or the level left
EMT6 [12] = experiment: Inhibition of proteasome in mouse EMT6 cell lysate assessed as cleavage of Suc-leu-leu-val-Tyr-AMC at 1000 nM after 15 mins; design: scale not given: the % may be the effect or the level left
EMT6 [13] = experiment: Inhibition of proteasome in mouse EMT6 cell lysate assessed as cleavage of Suc-leu-leu-val-Tyr-AMC at 1000 nM after 30 mins; design: scale not given: the % may be the effect or the level left
EMT6 [14] = experiment: Inhibition of proteasome in mouse EMT6 cell lysate assessed as cleavage of Suc-leu-leu-val-Tyr-AMC at 1000 nM after 60 mins; design: scale not given: the % may be the effect or the level left
J558L [15] = experiment: Inhibition of proteasome in mouse J558L cell lysate assessed as cleavage of Suc-leu-leu-val-Tyr-AMC at 1000 nM after 15 mins; design: scale not given: the % may be the effect or the level left
J558L [16] = experiment: Inhibition of proteasome in mouse J558L cell lysate assessed as cleavage of Suc-leu-leu-val-Tyr-AMC at 1000 nM after 30 mins; design: scale not given: the % may be the effect or the level left
J558L [17] = experiment: Inhibition of proteasome in mouse J558L cell lysate assessed as cleavage of Suc-leu-leu-val-Tyr-AMC at 1000 nM after 60 mins; design: scale not given: the % may be the effect or the level left
[18] = Inhibition of 20S proteasome from human erythrocyte; outline: as §1

CC(C)C[C@@H](C=O)NC(=O)[C@@H](CC(C)C)NC(=O)[C@H](CC(C)C)NC(=O)OCc1ccccc1
IC50 [1]: 0.22 µM | IC50 [2]: 34.4 µM | IC50 [3]: 2.95 µM | Activity (J558L [4]): inactive | Activity (EMT6 [5]): inactive | Activity (EMT6 [6]): 17% | Activity (EMT6 [7]): 22% | Activity (EMT6 [8]): 31% | Activity (J558L [9]): 36% | Activity (J558L [10]): 50% | Activity (J558L [11]): 25% | Activity (EMT6 [12]): 5% | Activity (EMT6 [13]): 7% | Activity (EMT6 [14]): 13% | Activity (J558L [15]): 11% | Activity (J558L [16]): 21% | Activity (J558L [17]): 38%

CC(C)C[C@H](NC(=O)[C@@H](CC(C)C)NC(=O)OCc1ccccc1)C(=O)N[C@@H](C=O)CC(C)C
IC50 [1]: > 100 µM | IC50 [2]: > 100 µM | IC50 [3]: > 100 µM | Activity (J558L [9]): 110% | Activity (J558L [10]): 112% | Activity (J558L [11]): 100% | Activity (J558L [15]): 102% | Activity (J558L [16]): 96% | Activity (J558L [17]): 99%

CC(C)C[C@H](C=O)NC(=O)[C@@H](CC(C)C)NC(=O)[C@@H](CC(C)C)NC(=O)OCc1ccccc1
IC50 [1]: 9.81 µM | IC50 [2]: > 100 µM | IC50 [3]: 11.3 µM | Activity (EMT6 [6]): 90% | Activity (EMT6 [7]): 90% | Activity (EMT6 [8]): 91% | Activity (J558L [9]): 89% | Activity (J558L [10]): 89% | Activity (J558L [11]): 87% | Activity (EMT6 [12]): 62% | Activity (EMT6 [13]): 70% | Activity (EMT6 [14]): 78% | Activity (J558L [15]): 58% | Activity (J558L [16]): 66% | Activity (J558L [17]): 71%

CC(C)C[C@@H](C=O)NC(=O)[C@H](Cc1cccc2ccccc12)NC(=O)[C@H](Cc1ccc2ccccc2c1)NC(=O)OCc1ccccc1 (Cbz-[2Nal]-[1Nal]-Leu-aldehyde)
Ki [18]: 0.015 nM

CC(C)CC(NC(=O)[C@@H](CC(C)C)NC(=O)OCc1ccccc1)C(=O)N[C@H](C=O)CC(C)C (single isomer, unassigned; (+)) [listing 1 of 2 here]
IC50 [1]: > 100 µM | IC50 [2]: > 100 µM | IC50 [3]: > 100 µM

CC(C)CC(NC(=O)[C@@H](CC(C)C)NC(=O)OCc1ccccc1)C(=O)N[C@H](C=O)CC(C)C (single isomer, unassigned; (+)) [listing 2 of 2 here]
Activity (EMT6 [6]): 97% | Activity (EMT6 [7]): 95% | Activity (EMT6 [8]): 95% | Activity (J558L [9]): 118% | Activity (J558L [10]): 123% | Activity (J558L [11]): 115% | Activity (EMT6 [12]): 104% | Activity (EMT6 [13]): 100% | Activity (EMT6 [14]): 99% | Activity (J558L [15]): 114% | Activity (J558L [16]): 117% | Activity (J558L [17]): 121%

CC(C)CC(NC(=O)[C@@H](CC(C)C)NC(=O)OCc1ccccc1)C(=O)N[C@H](C=O)CC(C)C (stereo in doubt) [listing 1 of 2 here]
IC50 [1]: 1.79 µM | IC50 [3]: 17.2 µM

CC(C)CC(NC(=O)[C@@H](CC(C)C)NC(=O)OCc1ccccc1)C(=O)N[C@H](C=O)CC(C)C (stereo in doubt) [listing 2 of 2 here]
Activity (EMT6 [6]): 87% | Activity (EMT6 [7]): 85% | Activity (EMT6 [8]): 84% | Activity (J558L [9]): 77% | Activity (J558L [10]): 82% | Activity (J558L [11]): 71% | Activity (EMT6 [12]): 61% | Activity (EMT6 [13]): 61% | Activity (EMT6 [14]): 67% | Activity (J558L [15]): 30% | Activity (J558L [16]): 40% | Activity (J558L [17]): 53%

CC(C)C[C@@H](C=O)NC(=O)[C@H](CC(C)C)NC(=O)[C@H](CC(C)C)NC(=O)OCc1ccccc1 (stereo in doubt)
Activity (EMT6 [6]): 71% | Activity (EMT6 [7]): 77% | Activity (EMT6 [8]): 86% | Activity (J558L [9]): 91% | Activity (J558L [10]): 95% | Activity (J558L [11]): 84% | Activity (EMT6 [12]): 29% | Activity (EMT6 [13]): 37% | Activity (EMT6 [14]): 50% | Activity (J558L [15]): 71% | Activity (J558L [16]): 72% | Activity (J558L [17]): 74%

CC(C)C[C@@H](C=O)NC(=O)[C@H](CC(C)C)NC(=O)[C@H](CC(C)C)NC(=O)OCc1ccccc1 (stereo in doubt) [MG-132]
IC50 [1]: 5.46 µM | IC50 [2]: > 100 µM | IC50 [3]: > 100 µM

CC(C)C[C@@H](C=O)NC(=O)[C@H](CC(C)C)NC(=O)[C@H](CC(C)C)NC(=O)OCc1ccccc1 (stereo in doubt; 2)
Activity (EMT6 [6]): 20% | Activity (EMT6 [7]): 25% | Activity (EMT6 [8]): 35% | Activity (J558L [9]): 44% | Activity (J558L [10]): 60% | Activity (J558L [11]): 32% | Activity (EMT6 [12]): 12% | Activity (EMT6 [13]): 14% | Activity (EMT6 [14]): 19% | Activity (J558L [15]): 15% | Activity (J558L [16]): 25% | Activity (J558L [17]): 44%

CC(C)C[C@@H](C=O)NC(=O)[C@H](CC(C)C)NC(=O)[C@H](CC(C)C)NC(=O)OCc1ccccc1 (stereo in doubt; 2) [MG-132]
IC50 [1]: 0.89 µM | IC50 [2]: 104 µM | IC50 [3]: 5.7 µM | Ki [18]: 4 nM

CC(C)CC(NC(=O)[C@H](CC(C)C)NC(=O)OCc1ccccc1)C(=O)N[C@@H](C=O)CC(C)C (stereo in doubt; (+)) [listing 1 of 2 here]
IC50 [1]: > 100 µM | IC50 [2]: > 100 µM | IC50 [3]: > 100 µM

CC(C)CC(NC(=O)[C@H](CC(C)C)NC(=O)OCc1ccccc1)C(=O)N[C@@H](C=O)CC(C)C (stereo in doubt; (+)) [listing 2 of 2 here]
Activity (EMT6 [6]): 110% | Activity (EMT6 [7]): 103% | Activity (EMT6 [8]): 99% | Activity (J558L [9]): 105% | Activity (J558L [10]): 107% | Activity (J558L [11]): 104% | Activity (EMT6 [12]): 118% | Activity (EMT6 [13]): 111% | Activity (EMT6 [14]): 106% | Activity (J558L [15]): 107% | Activity (J558L [16]): 106% | Activity (J558L [17]): 106%

CC(C)CC(NC(=O)[C@H](CC(C)C)NC(=O)OCc1ccccc1)C(=O)N[C@@H](C=O)CC(C)C (stereo in doubt; (-)) [listing 1 of 2 here]
IC50 [1]: 0.97 µM | IC50 [2]: 91.3 µM | IC50 [3]: 22.8 µM

CC(C)CC(NC(=O)[C@H](CC(C)C)NC(=O)OCc1ccccc1)C(=O)N[C@@H](C=O)CC(C)C (stereo in doubt; (-)) [listing 2 of 2 here]
Activity (EMT6 [6]): 95% | Activity (EMT6 [7]): 91% | Activity (EMT6 [8]): 91% | Activity (J558L [9]): 93% | Activity (J558L [10]): 94% | Activity (J558L [11]): 92% | Activity (EMT6 [12]): 44% | Activity (EMT6 [13]): 46% | Activity (EMT6 [14]): 53% | Activity (J558L [15]): 55% | Activity (J558L [16]): 64% | Activity (J558L [17]): 77%

CC(C)C[C@H](NC(=O)[C@H](Cc1ccccc1)NC(=O)c1cnccn1)B(O)O [BORTEZOMIB]
Ki [18]: 0.62 nM
